RGS4 pot = potentiators or activators of RGS4; B-score at 10 µM; AID 463111; hit rate 0.92% among 310,000; HEK293 M3R/inducible RGS4, carbachol calcium flux Fluo4; active compounds read low;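 active = B-score of the integrated calcium signal more than 4 SD below the library mean, with starting fluorescence not abnormally high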;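 also: negative B-score means reduced calcium response which marks RGS4 activation or potentiation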
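System: HEK293 FlpIn-TREx cells, stable M3R, doxycycline-inducible RGS4. Timing: overnight RGS4 induction, 30 min dye load 37 °C, 20 min compound RT. Also added: carbachol, ECmax concentration. Measured by: Fluo4 fluorescence kinetic imaging of calcium. Evaluation: integrated calcium ratio converted to B score.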
MrgX1 antagonist = human MrgX1 receptor antagonism, primary screen; MRGX1-HEK293 calcium flux, Fluo-4, BAM8-22 antagonism; active compounds read low; B-score at 10 µM; hit rate 1.3% among 310,000; AID 588676; Q96LB2;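 active = calcium-response B-score plate-corrected more than 3 library SD below zero, starting fluorescence within 5 deviations, no agonist response on first addition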;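 also: peak minus trough fluorescence over baseline after final BAM8-22 challenge near maximal dose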
Target sequence (Q96LB2 whole entry, looked up): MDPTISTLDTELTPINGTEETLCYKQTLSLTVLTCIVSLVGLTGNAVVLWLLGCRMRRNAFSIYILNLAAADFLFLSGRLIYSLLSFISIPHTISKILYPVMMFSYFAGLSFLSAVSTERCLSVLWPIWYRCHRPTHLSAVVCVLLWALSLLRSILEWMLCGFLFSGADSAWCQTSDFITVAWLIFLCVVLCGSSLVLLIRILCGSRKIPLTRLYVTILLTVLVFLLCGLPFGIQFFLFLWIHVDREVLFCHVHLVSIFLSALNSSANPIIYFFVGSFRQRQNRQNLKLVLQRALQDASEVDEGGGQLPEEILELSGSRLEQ
MrgX1 allo act = allosterically activates human MrgX1 receptor signaling; Q96LB2; hit rate 0.63% among 310,000; MrgX1-HEK293, Fluo-4 calcium flux, FDSS; active compounds read high; AID 588675; B-score at 10 µM;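 active = plate-corrected calcium response at least 3 library SD above typical, normal starting fluorescence, not activating the receptor alone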;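 also: compound read alongside a low EC10 to EC30 dose of BAM8-22 agonist; peak minus trough fluorescence over baseline measured at the second addition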
MrgX1 agonist = activates human MrgX1 receptor signaling. MrgX1-HEK293 cells, Fluo-4 calcium fluorescence, agonist mode; active compounds read high. B-score at 10 µM. hit rate 0.44% among 310,000. AID 588627;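 active = calcium response B-score plate-corrected fluorescence ratio at least 3 library SD, with starting fluorescence B-score inside 5 SD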
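Material: MrgX1-expressing HEK293 cells / Dosing: compound as first of three additions / Incubation: overnight seeding, then 1 h dark dye loading / Signal: Fluo-4 NW calcium fluorescence / Evaluation: B-scored fluorescence response ratio / Benchmarks: positive and negative control wells on each plate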
RGS4 block = human RGS4 inhibition | HEK293 M3R/RGS4 inducible, Fluo-4 calcium flux; active compounds read high; triggered by carbachol at its EC20 | B-score at 10 µM | hit rate 0.45% among 310,000;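 active = B-score, a plate-corrected calcium signal, over three deviations above library mean, with baseline fluorescence within five deviations of library mean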;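 also: RGS4 expression induced by doxycycline in cells with stable M3 receptor; B-score is computed from the integrated fluorescence ratio over baseline after carbachol; higher B-score means a larger calcium signal and so more RGS4 inhibition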
Target sequence (P49798 whole entry, looked up): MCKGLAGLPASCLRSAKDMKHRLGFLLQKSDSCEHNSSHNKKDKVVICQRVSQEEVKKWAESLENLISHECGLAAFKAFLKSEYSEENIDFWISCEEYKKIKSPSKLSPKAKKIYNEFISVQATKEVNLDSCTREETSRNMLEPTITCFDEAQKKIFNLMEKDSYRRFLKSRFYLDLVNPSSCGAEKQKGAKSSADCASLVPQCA
MrgX1 antag conf = human MrgX1 receptor antagonism, re-confirmation screen; shares compounds with MrgX1 antagonist; MrgX1-HEK293, BAM8-22 calcium flux, Fluo-4; active compounds read low; hit rate 19% among 2,300; AID 602420; remaining BAM8-22 calcium response % of control (active compounds read low), % at 10 µM;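 active = remaining agonist calcium response no higher than 100% minus 3 SD of agonist-only control wells, with starting fluorescence near control levels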;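 also: agonist BAM8-22 given at a near maximal EC90 to ECmax level; peak minus minimum fluorescence divided by baseline after agonist addition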
HEK293 Ca flux = activity in parental HEK293 cells lacking MrgX1. shares compounds with MrgX1 antagonist. Fluo-4 calcium fluorescence, FDSS. fluorescence ratio F(max-min)/F0 at 10 µM. hit rate 2% among 4,000;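 active = duplicate-averaged calcium fluorescence ratio at least three times the standard deviation of buffer wells, a nonspecific response in parental cells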
HEK293 Ca counter = MrgX1 allosteric activator counter-screen hit in parental HEK293 cells. parental HEK293 calcium flux, Fluo-4 fluorescence ratio; active compounds read high. shares compounds with MrgX1 antagonist. AID 624114. hit rate 0.4% among 4,000. fluorescence ratio F(max-min)/F0 at 10 µM;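 active = calcium fluorescence ratio, averaged over duplicates, at least 3 SD of the buffer-well ratio, meaning a nonspecific response in receptor-free cells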;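 also: untransfected parental HEK293 lacking MrgX1 used as counterscreen for MrgX1 allosteric activators; fluorescence change taken during the second addition on a kinetic imager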
HEK293 Ca cntr2 = MrgX1 activator counter-screen hit in parental HEK293 cells; hit rate 8.7% among 4,000; Fluo-4 calcium fluorescence (FDSS); active compounds read high; AID 624115; shares compounds with MrgX1 antagonist; fluorescence ratio F(max-min)/F0 at 10 µM;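 active = calcium fluorescence ratio at least three times the spread of buffer wells, meaning a non-specific response in parental cells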
Numbers stand for hits; - = inactive; . = not tested or not shown. Shown are actives, neighbours in structure and some others; about 3.5% of the full set was active somewhere.

SMILES | RGS4 pot | MrgX1 antagonist | MrgX1 allo act | MrgX1 agonist | RGS4 block | MrgX1 antag conf | HEK293 Ca flux | HEK293 Ca counter | HEK293 Ca cntr2
COc1ccccc1NC(=O)Cc1noc(CSc2nnc(N)s2)n1 | - | -7.7 | - | - | - | - | - | - | -
Cc1[nH]c2ccccc2c1C(=O)Cn1c(=O)oc2ccccc21 | - | - | - | - | - | . | . | . | .
O=C(CCC(=O)Nc1cccnc1)Nc1cccnc1 | - | -4.84 | - | - | - | - | - | - | -
CC(C)N1CC23C=CC(O2)C(C(=O)OCc2ccccc2)C3C1=O (configuration not stated) | - | -5 | - | - | - | - | - | - | -
Cc1ccc(C)c(OC2=NS(=O)(=O)c3ccccc32)c1 | - | -4.8 | - | - | - | - | - | - | -
CCC(C)c1ccc(OCC(=O)O)cc1 (configuration not stated) | - | -6.9 | - | - | - | - | - | - | -
O=C(NCCc1ccc(Cl)cc1)C1CCN(S(=O)(=O)N2CCCC2)CC1 | - | -5.7 | - | - | - | - | - | - | -
CCOC(=O)C1=C(O)CSC1=Nc1ccc(C)cc1 | - | -5.7 | - | - | - | - | - | - | -
CC(C)C(=O)c1ccc(O)c(O)c1 | - | - | - | - | - | . | . | . | .
COc1ccc(Cl)cc1N(CC(=O)N(C)C)S(=O)(=O)c1ccc(C)c([N+](=O)[O-])c1 | - | - | - | - | - | . | . | . | .
Cc1ccc(C(=O)C[n+]2ccc(-c3nnc4n3CCC4)cc2)cc1 | - | - | - | - | - | . | . | . | .
Cc1nc(N)c(C#N)c(-c2ccc3c(c2)OCO3)c1C | - | - | - | - | - | . | . | . | .
CCCCNC(=O)c1cn(C)c2ccc(S(=O)(=O)N3CC(C)CC(C)C3)cc2c1=O (configuration not stated) | - | - | - | - | - | . | . | . | .
CCOc1ccccc1NC(=O)c1cc(Cl)ccc1NC(=O)c1ccco1 | - | -5.2 | - | - | - | - | - | - | -
Cc1cccnc1CCNC(=O)c1ccc(OC2CCN(Cc3ccccn3)CC2)cc1 | - | -10 | - | - | - | - | - | - | -
Cc1ccc(C(=O)NC2CC3CCC(C2)N3Cc2ccco2)cc1 (configuration not stated) | - | -7.81 | - | - | - | - | - | - | -
CC(=O)Nc1ccc(S(=O)(=O)NCCCN2CCN(Cc3ccccc3)CC2)cc1Cl | - | - | - | - | - | . | . | . | .
COc1ccc(CCN2C(=O)N[C@@H](CCC(=O)O)C2=O)cc1 | - | - | - | - | - | . | . | . | .
CC1=C2C3OC(=O)C(C)[C@@H]3CC[C@](C)(O)C2C2C3C4C5(C12)[C@H]1OC(=O)[C@@H](C)C1CC[C@]4(C)O[C@]5(C)[C@@H]3O (some centres not stated) | - | - | - | - | - | . | . | . | .
C=CCn1c(C(O)c2ccccc2)nc2ccccc21 (configuration not stated) | - | - | - | - | - | . | . | . | .
O=C(CCNc1ccc(F)c(Cl)c1)c1ccco1 | - | - | - | - | - | . | . | . | .
Cc1cc(C)cc(NC(=O)CSc2nc3[nH]ncc3c(=O)[nH]2)c1 | - | -9.07 | - | - | - | - | - | - | -
O=C(O)c1ccccc1NS(=O)(=O)c1cccc(-n2sc3ccccc3c2=O)c1 | - | -6.27 | - | - | - | 43.7% | - | - | -
CCc1ccc(/C=N/NC(=O)c2nnn(-c3nonc3N)c2CN2CCOCC2)cc1 | - | - | - | - | - | . | . | . | .
O=C(c1cc(-c2ccccc2Cl)nc2ccccc12)N1CCC1 | - | - | - | - | - | . | . | . | .
CCOC(=O)c1c(C)[nH]c(C)c1C(=O)CSc1nc2ccccc2c(=O)n1-c1ccc(F)cc1 | - | -5.3 | - | - | - | 83% | - | - | -
O=C(NCC1CCCO1)c1cc2ccccc2oc1=O (configuration not stated) | - | - | - | - | - | . | . | . | .
Cc1n[nH]c(C)c1CCc1nc2c3ccccc3nc(SCC(=O)Nc3ccccc3F)n2n1 | - | -6.98 | - | - | - | - | - | - | -

Screening results (PubChem BioAssay)
